Assay outcomes from PubChem BioAssay.
Shown are actives, neighbours in structure and some others; about 2.6% of the full set was active somewhere.
SENP8 block-1 – inhibitors of human SENP8 protease; inhibition, % at 20 µM; AID 602440; recombinant SENP8, Nedd8 substrate fluorescence; actives 0.64% (n = 360,000); in the data active = inhibition mostly above about 40%, no sharp cut-off; inactive = mostly below about 27%
Target sequence (Q96LD8 whole entry, looked up): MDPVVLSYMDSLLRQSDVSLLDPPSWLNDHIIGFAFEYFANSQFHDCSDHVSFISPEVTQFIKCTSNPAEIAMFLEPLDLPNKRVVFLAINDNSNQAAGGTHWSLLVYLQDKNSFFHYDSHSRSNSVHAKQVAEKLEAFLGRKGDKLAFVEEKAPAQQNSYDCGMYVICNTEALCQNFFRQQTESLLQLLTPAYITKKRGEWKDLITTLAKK
SENP7 inh – blocks the human protease SENP7. recombinant SENP7, Z-RLRGG-aminoluciferin luminescence, 40 min. inhibition, % at 5 µM. actives 1.5% (n = 330,000). AID 434973;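 active = inhibition above about 50% at the single test dose, limit read from the data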;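 also: plate controls were DMSO with enzyme for no effect and no enzyme buffer wells for full effect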
Platelet DG rel – modulates dense granule release in human platelets; human platelet-rich plasma, SFLLRN dense granule ATP release, luminescence; inhibition, %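 (compounds screened at 7.5 µM in platelet-rich plasma)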; actives 0.22% (n = 300,000);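 active = mean replicate score, as percent of positive control, at or above 50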
SENP1 inh – inhibitors of human SENP1 SUMO protease catalytic domain | recombinant SENP1 catalytic domain, CyPet-SUMO1-YPet FRET cleavage | AID 624204 | actives 0.21% (n = 360,000) | Q9P0U3 | inhibition, % at 10 µM;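 active = inhibition at least 30% at 10 µM, raw YFP signal under a set limit, fluorescence ratio 0.5 to 1.5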;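 also: 0% = enzyme with DMSO and 100% = no enzyme wells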
Target sequence (Q9P0U3 419-644 limits assumed): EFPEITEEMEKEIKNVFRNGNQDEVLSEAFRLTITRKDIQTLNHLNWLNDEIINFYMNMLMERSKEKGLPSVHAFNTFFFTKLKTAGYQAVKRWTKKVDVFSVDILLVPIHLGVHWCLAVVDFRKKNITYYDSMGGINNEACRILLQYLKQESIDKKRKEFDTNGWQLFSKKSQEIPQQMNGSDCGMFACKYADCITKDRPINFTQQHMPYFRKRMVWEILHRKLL
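system = hSENP1 catalytic domain, recombinant | reagent = SFCypet-SUMO1-SFYpet substrate at 25 nM | doses = one dose per compound, 10 µM, 0.5% DMSO | incubation = enzyme reaction for 50 min at room temperature, dark | measured by = FRET, CFP and YFP emission | controls = no-enzyme low, enzyme-DMSO high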
SENP8 block-2 – blocks the human protease SENP8; Q96LD8; purified SENP8, Z-RLRGG-aminoluciferin cleavage, luminescence; inhibition, % at 10 µM; actives 1.2% (n = 330,000); AID 2540; in the data active = inhibition above about 50%
SENP6 block – blocks the human protease SENP6. Q9GZR1. actives 1.8% (n = 330,000). Recombinant SENP6 catalytic domain, aminoluciferin luminescence. inhibition, % at 10 µM;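 active = inhibition above about 50% at the single tested dose, limit read from the data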;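 also: plate controls were DMSO wells with enzyme for no effect and DMSO wells lacking enzyme for full effect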
Starred values were filed as active, the others as inactive; · = no result shown.

SMILES	SENP8 block-1	SENP7 inh	Platelet DG rel	SENP1 inh	SENP8 block-2	SENP6 block
COC(=O)C1CCN(C2=C(NS(=O)(=O)c3ccc(Cl)cc3)C(=O)c3ccccc3C2=O)CC1	40.1*	19.9	0.5	1.6	5.6	-7.9
CN=c1scc(-c2ccccc2Br)n1/N=C/c1ccc[nH]1	·	0.8	0.0	·	22.3	9.4
S=C(NCCc1ccccn1)Nc1ccccc1Cl	14.4	3.0	-1.3	-0.4	0.9	-2.8
COc1cc2[nH]cc(C(=O)NCCc3ccccc3)c(=O)c2cc1OC	-15.6	-4.0	9.2	-17.9	1.8	-11.7
O=C(COC(=O)C1CCN(S(=O)(=O)c2cccs2)CC1)Nc1ccccc1Br	5.3	1.8	7.4	0.0	-2.0	23.5
NC(=O)C1CCN(C(=O)c2ccc(Cl)c(S(=O)(=O)N3CCCCCC3)c2)CC1	4.4	9.9	·	0.8	-2.6	-12.9
O=C1C(Nc2ccc(O)cc2)=C/C(=N/S(=O)(=O)c2cccs2)c2ccccc21	82.6*	·	-1.3	-0.6	·	·
N/C(=N\OC(=O)c1cccc(Br)c1)c1ccccn1	2.9	98.4*	-7.9	0.5	86.5*	96.0*
C=CCOc1ccc(/C=C/C(C)=N\O)cc1	14.7	88.9*	24.0	2.7	83.4*	79.4*
COc1cc([N+](=O)[O-])cc(/C=N/NC(=O)c2cc(C)nc3ccccc23)c1O	29.5	-5.7	-14.2	40.4*	-11.1	-18.8
O=C(O)COc1ccccc1/C=N/NC(=O)CSc1nnc(SCc2ccccc2)s1	21.6	14.0	0.0	2.1	24.4	56.2*
CCCn1nnc2ccccc2c1=O	23.7	2.7	-3.2	-3.2	-3.8	-12.9
Fc1cccc(/C=N/N=C/c2cccc(F)c2)c1	3.8	38.2	-22.1	1.9	15.3	31.4
COc1ccc(C(=O)NC2CC(C)(C)Cc3c2cnn3-c2ccccc2)cc1OC (centres undefined)	21.6	-3.8	3.0	3.6	2.4	0.6
CCc1nc2oc3ccccc3c(=O)c2c(=O)n1Cc1ccccc1	14.9	-6.4	7.1	0.5	-3.9	-0.9
CCn1cnnc1SCC(=O)Nc1ccccc1C(=O)NC1CC1	9.3	3.2	·	1.3	-2.2	-4.5
CCN(CC)c1ccc(N=Cc2ccc([N+](=O)[O-])o2)cc1	23.5	19.1	5.2	19.8	-10.5	6.0
COc1ccccc1C(=O)Nc1nnc(-c2ccc(F)cc2)s1	-135.4	33.4	5.8	-0.7	23.3	30.5
N#C/C(=C\c1cc([N+](=O)[O-])c(N2CCCCC2)cc1N1CCCCC1)c1nn(-c2ccccc2)c(N)c1C#N	50.4*	4.1	·	5.2	2.3	19.1
Oc1ccc(N=Nc2nc(-c3ccccc3)c(-c3ccccc3)[nH]2)cc1	32.5	-0.7	0.3	39.3*	-9.3	-4.7
CCOC(=O)/C(C#N)=C1/C=CNC(=O)N1	-69.2	-2.5	-3.8	-20.9	-6.7	-27.0
COc1ccc([N+](=O)[O-])cc1NC(=S)Nc1ccccc1	25.7	-0.6	3.9	0.8	5.6	-1.2
CC(=O)N1CCc2cc(N=NC3=C(O)CC(C)(C)CC3=O)ccc21	24.5	9.1	1.6	67.3*	3.2	5.9
O=c1c2c(nc3cc(-c4ccccc4Cl)[nH]n13)CCS2	-282.4	36.9	3.4	-34.8	76.8*	85.5*
O=C(O)c1ccc(NC2=C/C(=N/S(=O)(=O)c3cccs3)c3ccccc3C2=O)cc1	98.5*	·	·	0.3	·	·
SMILES	SENP8 block-1	SENP7 inh	Platelet DG rel	SENP1 inh	SENP8 block-2	SENP6 block
Cc1cc2nc(N3C(=O)CNC3=S)sc2cc1C	-7.9	95.6*	-2.0	-31.3	95.0*	95.1*
COc1ccc(C2=Nc3cccc4cccc(c34)N2)cc1	23.3	2.0	1.9	-10.2	7.6	11.9
CC(=O)Nc1ccc(NC(=O)C(C)n2nc([N+](=O)[O-])c(Br)c2C)cc1 (centres undefined)	7.2	-3.4	0.8	2.9	13.0	-10.7
COc1ccc(N2CCN(C(=O)CSc3nnc(NC(=O)C4CCC4)s3)CC2)cc1	2.4	-1.9	-6.2	1.7	-5.0	8.4
O=C1c2ccccc2C(=O)N1/N=C/c1ccc(O)c(O)c1O	83.3*	·	17.7	19.0	·	·
O=C(CSc1nnc(SCc2ccccc2Cl)s1)N/N=C/c1ccc(C(=O)O)cc1	19.0	31.4	-0.7	4.1	83.0*	93.3*
COc1ccc(N2CCN(CCNC(=O)CCCn3c(=O)[nH]c4cc(Cl)ccc4c3=O)CC2)cc1	52.8*	-8.1	-5.4	0.3	-6.1	-11.9
CC1Oc2ccccc2N(CC(=O)NC2CCCC2)C1=O (centres undefined)	4.6	-1.4	0.3	0.8	-11.9	-15.1
CCOc1ccc(N=Cc2ccc([N+](=O)[O-])cc2)c(O)c1	41.3*	·	·	39.0*	·	·
COc1cccc(N2CCN(C(C)C(=O)NC34CC5CC(CC(C5)C3)C4)CC2)c1 (centres undefined)	11.8	5.4	-3.6	0.9	6.1	-10.8
CCC(=O)NC(c1ccco1)c1cc(Br)c2cccnc2c1O (centres undefined)	10.4	·	·	-7.0	·	·
CCOc1ccc(Br)cc1S(=O)(=O)N1CCCN(C)CC1	17.8	3.8	-9.1	-1.1	7.6	22.4
CS(=O)(=O)c1ccccc1C(=O)N1CCN(S(=O)(=O)c2ccc(C3CCCCC3)cc2)CC1	-0.3	-5.5	·	-0.3	-0.2	5.2
CSCCC(NC(=O)c1ccccc1)C(=O)OCC(=O)Nc1ccc(C)c(Cl)c1 (centres undefined)	3.3	5.7	-1.5	-1.0	2.4	-6.5
Oc1ccc2ccccc2c1N=Nc1ccccn1	41.4*	-4.7	-3.6	10.8	15.0	22.6
S=C(Nc1ccccc1)c1nc2ccccc2s1	-12.1	66.6*	2.3	1.8	47.8	-17.2
O=C(COc1ccc(Cl)cc1Cl)Nc1ccc(-c2ccc(N3CCOCC3)nn2)cc1	-63.0	1.1	8.0	1.0	-3.8	-0.1
C=C(C)Cn1c(-c2cccs2)n[nH]c1=S	-439.9	2.3	-3.7	-0.9	-6.8	9.6
CCN1C(=O)/C(=C2\C=Cc3ccccc3N2CC)SC1=S	46.2*	9.4	14.6	12.6	0.3	-18.9
CC=Cc1cc2c(c(=O)o1)C(=O)C(O)C(C)O2 (centres undefined)	0.2	·	·	-16.6	·	·
CC(=O)c1ccccc1NC(=O)COc1ccc(N(C)S(=O)(=O)c2ccc(C)c(C)c2)cc1	-26.3	-4.9	·	2.8	-0.6	-8.9
O=C1c2cccc(NCCNCCO)c2C(=O)c2cccc(NCCNCCO)c21	44.0*	·	·	-3.8	·	·
NC(=O)C1CCN(c2oc(-c3ccccc3F)nc2S(=O)(=O)c2ccc(Cl)cc2)CC1	13.9	-2.0	3.5	0.1	-3.5	0.8
Cc1ccc(C)c(NC(=S)NC(C)C(c2ccccc2)N2CCN(C)CC2)c1 (centres undefined)	15.5	7.2	1.2	5.5	-1.2	11.7
CC(C)(C)c1ccc(S(=O)(=O)NCc2ccccn2)cc1	-23.2	11.2	-4.0	1.9	6.9	18.9
